Test [1] has as its system MCF7. Briefly: Cytotoxicity against human MCF7 cells assessed as cell viability after 24 hrs by crystal violet staining assay. Conditions: MCF7, 24 h. The class given is functional, cell-based.
Test [2] concerns HepG2. As to the kind of experiment: Cytotoxicity against human HepG2 cells assessed as cell viability after 24 hrs by crystal violet staining assay. Conditions: HepG2, 24 h. The class given is functional, cell-based. The procedure, abridged:
(§1)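 Cells were kept as monolayers in RPMI-1640 with 10% heat-inactivated FCS and 50 µg/ml gentamycin at 37 °C under 5% CO2. They were seeded at 3,000 cells/well and, 24 h later, washed with PBS (pH 7.2). Ten dilutions in fresh medium were added for 24 h at 37 °C, with a 1% DMSO vehicle control. Survivors were stained with crystal violet, lysed with 33% acetic acid and read at 490 nm against untreated cells. IC50 was taken from graphic plots; mean of at least three experiments.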

A short description of test [3]: Cytotoxicity against human HCT116 cells assessed as cell viability after 24 hrs by crystal violet staining assay. The following applies: HCT-116, 24 h. Format: functional, cell-based. The procedure, abridged: as §1
Test [4] has as its system HepG2. Briefly: Cytotoxicity against human HepG2 cells assessed as growth inhibition after 72 hrs by Sulforhodamine B colorimetric assay. Format: functional, cell-based. The following applies: HepG2, 72 h.
The subject of test [5] is L1210. Briefly: Cytotoxicity against mouse L1210 cells assessed as cell growth inhibition by MTT assay. Format: functional, cell-based.
Test [6] in a line: Cytotoxicity against human KBV1 cells assessed as cell survival after 72 hrs by MTT assay. The class given is functional, cell-based. The following applies: KB-V1, 72 h. Background: Formazan colour is commonly taken as a measure of viable cells.
The nature of test [7]: Cytotoxicity against human KB3-1 cells assessed as cell survival after 72 hrs by MTT assay. The class given is functional, cell-based. The following applies: KB 3-1, 72 h.
For test [8], the system named is MCF7. Briefly: Cell cycle arrest in human MCF7 cells assessed as accumulation at pre-G phase at IC50 after 24 hrs by flow cytometric analysis relative to control. The class given is functional. Background: Flow cytometry measures light scatter and fluorescence of single cells or particles in a stream.
The subject of test [9] is MCF7. Briefly: Induction of apoptosis in human MCF7 cells assessed as necrotic cells at IC50 after 24 hrs by annexin V-FITC/propidium iodide staining based flow cytometry relative to control. Format: functional.
Test [10] concerns MCF7. Briefly: Induction of apoptosis in human MCF7 cells assessed as early apoptotic cells at IC50 after 24 hrs by annexin V-FITC/propidium iodide staining based flow cytometry (reference value: 3.70%). Format: functional.
In test [11] the test system is MCF7. Briefly: Induction of apoptosis in human MCF7 cells at IC50 after 24 hrs by annexin V-FITC/propidium iodide staining based flow cytometry relative to control. Format: functional.
The test system of test [12] is MCF7. As to the kind of experiment: Cell cycle arrest in human MCF7 cells assessed as accumulation at G2/M phase at IC50 after 24 hrs by flow cytometric analysis relative to control. Format: functional.
The subject of test [13] is MCF7. As to the kind of experiment: Induction of apoptosis in human MCF7 cells assessed as viable cells at IC50 after 24 hrs by annexin V-FITC/propidium iodide staining based flow cytometry (reference value: 96.3%). Format: functional.
Test [14] deals with MCF7. Briefly: Induction of apoptosis in human MCF7 cells assessed as late apoptotic cells at IC50 after 24 hrs by annexin V-FITC/propidium iodide staining based flow cytometry relative to control. The class given is functional.
The test system of test [15] is MCF7. As to the kind of experiment: Cell cycle arrest in human MCF7 cells assessed as decrease in cell level at G0/G1 phase at IC50 after 24 hrs by flow cytometric analysis relative to control. Format: functional. The arrangement: scale not given: the % may be the effect or the level left.
Test [16] deals with MCF7. As to the kind of experiment: Cytotoxicity against human MCF7 cells assessed as growth inhibition after 72 hrs by Sulforhodamine B colorimetric assay. Format: functional, cell-based. The following applies: MCF7, 72 h.
For test [17], the target named is Cyclin-dependent kinase 2/cyclin E1 (Homo sapiens, UniProt P24941). Briefly: Inhibition of GST-tagged recombinant human CDK2/cyclin E expressed in insect SF-9 cells after 10 mins by scintillation counting analysis in presence of [gamma-33P]-ATP. Details: species or system Sf9.

Molecules are shown by their SMILES.

As to `COc1ccc2c(c1)/C(=N/NC(=O)c1cncc(C(=O)N/N=C3\C(=O)Nc4ccc(OC)cc43)c1)C(=O)N2`, the IC50 was 66.5 µM in [1], 36.5 µM in [2] and 45.4 µM in test [3].

Take `O=C1Nc2ccc(F)cc2/C1=N/Nc1nc(-c2ccccc2)nc2ccccc12`: the IC50 in test [4] stood at 1 µM.

`Cc1ccc2c(c1)/C(=N/NC(=O)N/N=C1\C(=O)Nc3ccc(C)cc31)C(=O)N2`: the IC50 in [5] came out at 16 µM.

For the compound `Cc1ccc2c(c1)/C(=N/NC(=O)C(=O)N/N=C1\C(=O)Nc3ccc(C)cc31)C(=O)N2`, the half-inhibitory concentration (IC50) was 55.9 µM in test [1], > 100 µM in [2] and > 100 µM in test [3].

For `O=C1Nc2ccc([N+](=O)[O-])cc2/C1=N/NC(=O)c1cncc(C(=O)N/N=C2\C(=O)Nc3ccc([N+](=O)[O-])cc32)c1`, the figures for the IC50 in test [1], in test [2] and in test [3] were 88.8 µM, 75.9 µM and > 100 µM, respectively.

Turning to `COc1ccc2c(c1)/C(=N/NC(=O)c1[nH]c(C)c(C(=O)N/N=C3\C(=O)Nc4ccc(OC)cc43)c1C)C(=O)N2`, the values for the IC50 in test [1], in [2] and in test [3] were 78.8 µM, 83.5 µM and > 100 µM, respectively.

For `O=C1Nc2ccc(Cl)cc2/C1=N/N=C1\C(=O)N(c2ccccc2)c2ccccc21`, the figures for the IC50 in [6] and in test [7] were 6.07 µM and 6.79 µM, respectively.

As for `Cc1[nH]c(C(=O)N/N=C2\C(=O)Nc3ccc([N+](=O)[O-])cc32)c(C)c1C(=O)N/N=C1\C(=O)Nc2ccc([N+](=O)[O-])cc21`, the IC50 in test [1] is > 100 µM; in test [2] it was 86.9 µM; in test [3], > 100 µM.

With `Cc1c(C(=O)N/N=C2\C(=O)Nc3ccccc32)c(C)n(C)c1C(=O)N/N=C1\C(=O)Nc2ccccc21`, the IC50 in [1], in [2] and in [3] was > 100 µM each time.

With `Cc1[nH]c(C(=O)N/N=C2\C(=O)Nc3ccccc32)c(C)c1C(=O)N/N=C1\C(=O)Nc2ccccc21`, the figures for the IC50 in [1], in test [2] and in test [3] were 69.2 µM, 30.1 µM and 76.5 µM, respectively.

Turning to `Cc1ccc2c(c1)/C(=N/NC(=O)c1[nH]c(C)c(C(=O)N/N=C3\C(=O)Nc4ccc(C)cc43)c1C)C(=O)N2`, the IC50 in test [1] is 46.1 µM; in test [2] it was > 100 µM; in test [3] it was 45.9 µM.

On to `Cc1[nH]c(C(=O)N/N=C2\C(=O)Nc3ccc(Br)cc32)c(C)c1C(=O)N/N=C1\C(=O)Nc2ccc(Br)cc21`, for which the IC50 turned out to be 36.7 µM in test [1], 32.4 µM in [2] and 37.3 µM in test [3].

Consider `O=C1Nc2ccc(F)cc2/C1=N/NC(=O)c1cncc(C(=O)N/N=C2\C(=O)Nc3ccc(F)cc32)c1`, for which the IC50 in [1] stood at 38 µM; in [2], 76.3 µM; in test [3], 24.5 µM.

As for `O=C(N/N=C1\C(=O)Nc2ccc([N+](=O)[O-])cc21)C(=O)N/N=C1\C(=O)Nc2ccc([N+](=O)[O-])cc21`, the IC50 in test [1] was determined as 91.2 µM; in test [2], 25.8 µM; in test [3], 56.2 µM.

On to `COc1ccc2c(c1)/C(=N/NC(=O)c1c(C)c(C(=O)N/N=C3\C(=O)Nc4ccc(OC)cc43)n(C)c1C)C(=O)N2`, for which the “fold change (FC)” value in [8] was determined as 5; in test [11], 6.7; in test [12] it was 1.83. The Activity in [9] is 0.18%; in test [10], 25%; in [13] it was 74.5%; in [14], 0.36%; in [15], 18.5%. Further, the IC50 in test [1] turned out to be 1.84 µM; in test [2] it was 6.99 µM; in test [3], 3.31 µM.

As to `O=C(N/N=C1\C(=O)Nc2ccc(Br)cc21)C(=O)N/N=C1\C(=O)Nc2ccc(Br)cc21`, the IC50 in test [1] is 91.9 µM; in test [2], 77.8 µM; in [3] it was 98.7 µM.

For `Cc1[nH]c(C(=O)N/N=C2\C(=O)Nc3ccc(F)cc32)c(C)c1C(=O)N/N=C1\C(=O)Nc2ccc(F)cc21`, the IC50 was determined as 76.3 µM in test [1], 78.4 µM in test [2] and 77 µM in [3].

On to `Cc1ccc2c(c1)/C(=N/NC(=O)c1c(C)c(C(=O)N/N=C3\C(=O)Nc4ccc(C)cc43)n(C)c1C)C(=O)N2`, for which the results for the IC50 in [1], in test [2] and in test [3] were 29.9 µM, 22.1 µM and 38.6 µM, respectively.

Consider `O=C1Nc2ccccc2/C1=N/NC(=O)c1cncc(C(=O)N/N=C2\C(=O)Nc3ccccc32)c1`, for which the figures for the 50% inhibitory concentration (IC50) in test [1], in test [2] and in [3] were 39.1 µM, 72.7 µM and 39.2 µM, respectively.

As for `COc1ccc(-c2nc(N/N=C3\C(=O)Nc4ccc(Cl)cc43)c3ccccc3n2)cc1OC`, the IC50 in [16] stood at 2.1 µM.

For the compound `O=C1Nc2ccc(Br)cc2/C1=N/NC(=O)c1cncc(C(=O)N/N=C2\C(=O)Nc3ccc(Br)cc32)c1`, the IC50 in [1] turned out to be 34.5 µM; in [2] it was 30.1 µM; in [3], 23.7 µM.

With `COc1cccc2c1C(=O)c1c(O)c3c(c(O)c1C2=O)C[C@@](O)(C(=O)CO)C[C@@H]3O[C@H]1C[C@H](N)[C@H](O)[C@H](C)O1` [DOXORUBICIN], the IC50 in [2] turned out to be 3.56 µM; in test [3], 3.7 µM.

Consider `O=C1/C(=C2\Nc3ccccc3C2=O)Nc2ccccc21` [INDIGO], for which the IC50 in test [17] stood at 1 µM.

A word on the IC50: it is the midpoint of a concentration-inhibition curve.

The values are drawn from ChEMBL document CHEMBL3758175, “Bis-isatin hydrazones with novel linkers: Synthesis and biological evaluation as cytotoxic agents” (Eur J Med Chem, 2016).
